Compounds with a hit are over-represented: about 3.6% of the library has one in this group of screens.
BB579 growth dn – chemicals that inhibit yeast BB579 growth in restrictive medium (lifespan-shortening candidates). S. cerevisiae BB579 growth, OD615, 48 h. inhibition, % at 10 µM. actives 0.51% (n = 140,000);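 active = inhibition above a set limit, 3 SD over the mean compound inhibition, cut at about 44% in these data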
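controls = amphotericin B 10 µg/mL, positive | assay system = DeaD yeast strain BB579 | schedule = 48 h compound exposure at 30 °C after 4 h preincubation | detection = OD615 turbidity measurement | medium = restrictive CSMM-D medium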
Measles CPE – protection of cells from measles virus | Measles virus-infected cells, CPE protection, absorbance | protection (pct of control), % at 4 µM | AID 841 | actives 1.5% (n = 140,000); in the data active = protection mostly above about 24%, no sharp cut-off; inactive = mostly below about 26%
Phagocytosis inh – blocks phagocytosis by macrophages; actives 0.07% (n = 110,000); inhibition, % at 5 µM; J774A.1 macrophage IgG-bead phagocytosis, imaging;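 active = inhibition above the mean of the plate negative controls plus 5 SD, cut at about 13% in these data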;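 also: phagocytic index as fraction of beads internalized from green versus red external bead signal; plate controls were DMSO negative control for no effect and cytochalasin-D positive control for full effect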
Yeast lifespan up – yeast lifespan extension. S. cerevisiae growth with nicotinamide, OD615; deaD strain in restrictive glucose medium. inhibition of the nicotinamide effect, % at 10 µM. actives 0.68% (n = 130,000). AID 775;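 active = inhibition above a set limit, placed 3 SD over the median of all compounds, cut at about 26% in these data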;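 also: 0% = nicotinamide-treated wells and 100% = cells grown without nicotinamide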
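assay system = DeaD-strain S. cerevisiae | buffer or medium = restrictive glucose medium | reagent = 1.5 mM nicotinamide | compound = 10 µM single point, 0.25% DMSO | incubation = 48 h compound exposure at 30 °C, humidified | signal = OD615 measurement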
RAM network inh – inhibitors of the yeast RAM network | S. cerevisiae dse1pr::URA3 reporter, 5-FOA growth OD615, 2 d; analog-sensitive cbk1-as2 kinase mutant strain | actives 1.8% (n = 190,000) | inhibition, % at 50 µM | AID 868;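 active = inhibition above a set limit, 3 SD over mean compound inhibition, cut at about 8.4% in these data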;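 also: 0% = DMSO-only wells with no growth and 100% = 10 µM 1-NA-PP1 full growth; inhibition rescues growth on 5-FOA so higher OD means more RAM inhibition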
Numbers without * were called inactive; . = not tested or not shown.

SMILES | BB579 growth dn | Measles CPE | Phagocytosis inh | Yeast lifespan up | RAM network inh
CCC(=O)c1c[nH]c(C(=O)NCCCn2ccnc2)c1 | -45 | 1 | 0 | -8 | -1
Cn1c(NCc2ccccc2O)nc2ccccc21 | -23 | 28* | 1 | -6 | 1
CN1CCN(C2=Cc3ccccc3Sc3cc(F)c(F)cc32)CC1 | 1 | 16 | . | . | 2
COC(=O)c1ccc2c(c1O)C(=O)c1ccccc1C2=O | 67* | 18 | 3 | -11 | 0
CCN(CC)S(=O)(=O)c1ccc(OC)c(NC(=S)Nc2cccc(C)c2C)c1 | 2 | 45* | -10 | 2 | 2
Cn1c(-c2ccc(Br)cc2)cnc1NCc1cccnc1 | -29 | 6 | -2 | 42* | 2
CCOc1cc(NC(=O)c2ccccn2)c(OCC)cc1NC(=O)c1cccc(C)c1 | . | . | . | . | 9.6*
CN(C)S(=O)(=O)c1cccc(NC(=O)COC(=O)/C=C/c2ccc3c(c2)OCO3)c1 | . | . | . | . | 5
CO/N=C\C(=N\Nc1ccc(OC)cc1)C(=O)c1ccccc1 | -53 | 9 | -1 | -12 | 5
CCOC(=O)c1ccc(CN(Cc2ccc(C)cc2)S(=O)(=O)c2cccc([N+](=O)[O-])c2)cc1 | -69 | 6 | -2 | 17 | 10*
CS(=O)(=O)N(CC(=O)Nc1ccccc1Cl)c1ccc(Cl)cc1 | . | . | . | . | 1
CN(CC(=O)O)c1ccc(C(F)(F)F)cc1[N+](=O)[O-] | . | . | . | . | 0
COCCNC(=O)C(c1ccc(F)cc1)N(C(=O)CCC(=O)Nc1nccs1)c1cccc(C)c1 (stereo not given) | . | . | . | . | 9.6*
COc1ccc(CNC(=O)CN(Cc2ccccc2)S(=O)(=O)c2ccc(Cl)cc2)cc1 | -29 | 5 | 0 | -15 | 9.2*
CCOc1ccc(OCCC(=O)Nc2ccc(F)cc2C)cc1 | . | . | . | . | 4
CN(C)c1cccc(C(=O)OCC(=O)Nc2ccccc2-c2ccccc2)c1 | -50 | 16 | -11 | -2 | 2
O=C(CSc1ccc2ccccc2c1)Nc1nc2ccccc2[nH]1 | -15 | 42* | . | -5 | 6
Cc1ccc(O)c(-c2cc(-c3cccc(F)c3)n[nH]2)c1 | 99* | 29 | -2 | -13 | 0
CCOc1ccc2nc(SCc3ccc(CC(=O)O)cc3)c(C#N)cc2c1 | . | . | . | . | 9.5*
O=C(CSc1nnc(SCc2ccccc2)s1)N/N=C/c1c(Cl)cccc1Cl | -23 | 6 | 6 | 14 | 10*
Cc1c(Cl)ccc2c1NC(=O)[C@]21N[C@@H](Cc2ccccc2)[C@H]2C(=O)N(c3ccc(F)cc3)C(=O)[C@H]21 | -78 | 8 | 0 | 6 | 8.5*
COc1ccc(-n2c(Cc3cccn3C)nnc2SCC(=O)Nc2ccccc2)cc1 | 3 | 13 | 0 | -7 | 9.8*
O=C1CCN(S(=O)(=O)c2ccc(Br)cc2)CCN1 | . | . | . | . | 2
O=C(CCC(=O)OCc1ccc(C(=O)Oc2ccccc2)cc1)Nc1cccc2ccccc12 | -70 | 79* | . | 7 | 6
O=C(NCc1nnc(SCC(=O)N2CCOCC2)o1)c1ccccc1F | . | . | . | . | 1
SMILES | BB579 growth dn | Measles CPE | Phagocytosis inh | Yeast lifespan up | RAM network inh
COc1ccc(OCCSCc2nnc(NC(=O)Nc3ccc(Cl)cc3)s2)cc1 | -38 | 6 | -2 | 2 | 4
CC(C)c1ccc(S(=O)(=O)Nc2ccc(SC(F)F)cc2)cc1 | -47 | 5 | -7 | 3 | 5
CCc1ccc(C2=NNC(=Nc3cccc(S(=O)(=O)N(C)C)c3)SC2)cc1 | -33 | 15 | -9 | -3 | 3
CCOC(=O)COc1cc([N+](=O)[O-])cc2cccnc12 | . | . | . | . | 2
CCn1c(SCC(=O)N2CCCc3ccccc32)nnc1-c1c[nH]c2ccccc12 | -12 | 5 | 0 | -15 | 3
COc1nc(-c2ccccc2)ccc1-c1noc(-c2ccccc2)n1 | -47 | 13 | -2 | 1 | 11*
CCCC(=O)Nc1ccc(C(=O)NNC(=S)NC(=O)c2cccs2)cc1 | -33 | 8 | . | 62 | 5
Cc1ccc2occ(/C=N/O)c(=O)c2c1 | 19 | 4 | -3 | 41 | -1
CC(C)NC(=O)NC(=O)COC(=O)c1ccc(F)cc1F | -33 | 9 | -13 | -1 | -1
O=C(NCc1ccc(Cl)cc1)C(=O)NCC1OCCN1C(=O)c1cccs1 (stereo not given) | -12 | 38 | -13 | -4 | 3
COC(=O)c1ccccc1NC(=S)N(Cc1ccc2c(c1)OCO2)Cc1cc2cc(OC)ccc2[nH]c1=O | -43 | 8 | -4 | 8 | 8.5*
CC(C)Oc1cccc(C(=O)NC(=S)Nc2ccc(Cl)c(C(=O)O)c2)c1 | -16 | 2 | -3 | -16 | 8
CCN(CC(O)Cn1c2ccccc2c2ccccc21)S(=O)(=O)c1ccc(F)cc1 (stereo not given) | -43 | 3 | 0 | -9 | 11*
CCCCn1nnnc1SCC(=O)Nc1sc2c(c1C#N)CCCC2 | -18 | 17 | 0 | -2 | 3
COc1ccc([N+](=O)[O-])cc1NC(=O)c1ccc(CN(c2ccc(C)c(C)c2)S(C)(=O)=O)cc1 | -7 | 3 | -4 | -1 | 9.7*
CC1(C)CC(CC(=O)O)(c2ccc(F)cc2)CCO1 (stereo not given) | -5 | 8 | . | -11 | 1
CC(Sc1nc(C(C)(C)C)cc(-c2ccccc2)c1C#N)C(=O)Nc1ccccc1 (stereo not given) | -46 | 17 | -9 | -3 | 9.2*
O=C(O)c1oc2ccccc2c1-n1cccc1 | -34 | 27* | -1 | 5 | 3
CC(=O)NCCCNc1ccc([N+](=O)[O-])cc1 | -41 | 6 | 0 | 2 | 1
CCOC(=O)C(=Cc1ccc(F)cc1)C(=O)OCC | -48 | 8 | 4 | 78* | 1
CCCCCCCN1N=C(C)C(C(=O)c2ccccc2)C1=O (stereo not given) | 26 | 5 | 0 | -27 | -2
COc1cc(NC(=O)c2ccccc2-c2ccccc2)cc(OC)c1 | -33 | 8 | -6 | -2 | 1
Cc1nc2c(c(C)c1C#N)C(=O)c1ccccc1-2 | 64* | 16 | . | -7 | 5
COc1cccc(NC(=O)CSc2nc3c(c(-c4ccco4)c2C#N)CCCC3)c1 | -16 | 6 | . | -5 | 9.2*
O=C(O)c1cc(S(=O)(=O)O)ccc1O | -30 | 55* | 0 | -7 | 0
SMILES | BB579 growth dn | Measles CPE | Phagocytosis inh | Yeast lifespan up | RAM network inh
O=C(CCc1nc2ccccc2[nH]c1=O)OCC(=O)c1ccc(Cl)cc1 | 0 | 36* | . | . | 2
O=Cc1cc2ccccc2nc1SCc1ccc(Cl)cc1 | -27 | 3 | 3 | 34* | 7
Nc1cc(=O)[nH]n1C1CCCC1 | . | . | . | . | 0
COc1ccc(-n2nc(C(=O)Nc3ccc4c(c3)OCO4)c3c4ccccc4n(C)c3c2=O)cc1 | . | . | -6 | . | .
Cc1cc(C(F)(F)F)c(C#N)c(N2CCOCC2)n1 | -11 | -1 | -2 | -5 | 0
COc1ccc(NC(=O)CSc2nc3ccccc3c(=O)n2CCCN2CCC(C)CC2)c(OC)c1 | . | . | . | . | 1
